# According to ChEMBL document CHEMBL4689842, “EUbOPEN Chemogenomics Library wave 1” (2021):
# Test system: U2OS
# Experiment: Multiplex assay against U2OS
# Assay type: toxicity, cell-based
# Details: human
# Outline: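 Phenotypes for tubulin, mitochondrial mass and membrane permeability are expressed as per cents of healthy-nucleus cells. Cells were stained live at seeding with Hoechst33342, BioTracker Green Microtubule Cytoskeleton Dye, MitoTracker Red and Annexin V Alexa Fluor 680, then imaged after compound addition on a CQ1 microscope at 37°C and 5% CO2. Machine-learning gating in CellPathfinder separated Hoechst high-intensity objects from normal cells, divided normal cells by nuclear state (healthy, pyknosed, fragmented) and divided pyknosed cells into mitotic or apoptotic.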
# [1] = 12 h, 1 µM, compound concentration 1 uM, replicate 1
# [2] = 12 h, 1 µM, compound concentration 1 uM, replicate 2
# [3] = 12 h, 10 µM, compound concentration 10 uM, replicate 1
# [4] = 12 h, 10 µM, compound concentration 10 uM, replicate 2
# [5] = 24 h, 1 µM, compound concentration 1 uM, replicate 1
# [6] = 24 h, 1 µM, compound concentration 1 uM, replicate 2
# [7] = 24 h, 10 µM, compound concentration 10 uM, replicate 1
# [8] = 24 h, 10 µM, compound concentration 10 uM, replicate 2
# [9] = 48 h, 1 µM, compound concentration 1 uM, replicate 1
# [10] = 48 h, 1 µM, compound concentration 1 uM, replicate 2
# [11] = 48 h, 10 µM, compound concentration 10 uM, replicate 1
# [12] = 48 h, 10 µM, compound concentration 10 uM, replicate 2
structure (smiles),measurement,setting,value
CCc1cccc(CC)c1NC(=O)c1nn(C)c2c1CCc1cnc(Nc3ccc(C(=O)NC4CCN(C)CC4)cc3OC(F)(F)F)nc1-2,Population Apoptotic (%),[1],34%
same,Population Fragmented Nuclei (%),[1],18%
same,Population Healthy Nuclei (%),[1],60%
same,Population Hoechst High Intensity Objects (%),[1],9%
same,Population Membrane Permeable-Phenotype (%),[1],3%
same,Population Mitochondria Different-Phenotype (%),[1],22%
same,Population Mitotic Cells (%),[1],65%
same,Population Normal (%),[1],90%
same,Population Pyknosed Nuclei (%),[1],20%
same,Population Tubulin-Different-Phenotype (%),[1],12%
same,Total Cell Count,[1],191
same,Population Apoptotic (%),[2],40%
same,Population Fragmented Nuclei (%),[2],1%
same,Population Healthy Nuclei (%),[2],83%
same,Population Hoechst High Intensity Objects (%),[2],13%
same,Population Membrane Permeable-Phenotype (%),[2],5%
same,Population Mitochondria Different-Phenotype (%),[2],14%
same,Population Mitotic Cells (%),[2],60%
same,Population Normal (%),[2],86%
same,Population Pyknosed Nuclei (%),[2],15%
same,Population Tubulin-Different-Phenotype (%),[2],18%
same,Total Cell Count,[2],51
same,Population Apoptotic (%),[3],50%
same,Population Fragmented Nuclei (%),[3],18%
same,Population Healthy Nuclei (%),[3],54%
same,Population Hoechst High Intensity Objects (%),[3],5%
same,Population Membrane Permeable-Phenotype (%),[3],34%
same,Population Mitochondria Different-Phenotype (%),[3],97%
same,Population Mitotic Cells (%),[3],50%
same,Population Normal (%),[3],94%
same,Population Pyknosed Nuclei (%),[3],26%
same,Population Tubulin-Different-Phenotype (%),[3],99%
same,Total Cell Count,[3],156
same,Population Apoptotic (%),[4],46%
same,Population Fragmented Nuclei (%),[4],12%
same,Population Healthy Nuclei (%),[4],70%
same,Population Membrane Permeable-Phenotype (%),[4],15%
same,Population Mitochondria Different-Phenotype (%),[4],98%
same,Population Mitotic Cells (%),[4],53%
same,Population Pyknosed Nuclei (%),[4],17%
same,Population Tubulin-Different-Phenotype (%),[4],86%
same,Total Cell Count,[4],75
same,Population Apoptotic (%),[5],44%
same,Population Fragmented Nuclei (%),[5],15%
same,Population Healthy Nuclei (%),[5],64%
same,Population Hoechst High Intensity Objects (%),[5],7%
same,Population Membrane Permeable-Phenotype (%),[5],3%
same,Population Mitochondria Different-Phenotype (%),[5],18%
same,Population Mitotic Cells (%),[5],55%
same,Population Normal (%),[5],92%
same,Population Pyknosed Nuclei (%),[5],20%
same,Population Tubulin-Different-Phenotype (%),[5],11%
same,Total Cell Count,[5],190
same,Population Apoptotic (%),[6],37%
same,Population Fragmented Nuclei (%),[6],7%
same,Population Healthy Nuclei (%),[6],81%
same,Population Hoechst High Intensity Objects (%),[6],10%
same,Population Membrane Permeable-Phenotype (%),[6],5%
same,Population Mitochondria Different-Phenotype (%),[6],12%
same,Population Mitotic Cells (%),[6],62%
same,Population Normal (%),[6],89%
same,Population Pyknosed Nuclei (%),[6],11%
same,Population Tubulin-Different-Phenotype (%),[6],19%
same,Total Cell Count,[6],53
same,Population Apoptotic (%),[7],56%
same,Population Fragmented Nuclei (%),[7],20%
same,Population Healthy Nuclei (%),[7],48%
same,Population Hoechst High Intensity Objects (%),[7],5%
same,Population Membrane Permeable-Phenotype (%),[7],40%
same,Population Mitochondria Different-Phenotype (%),[7],100%
same,Population Mitotic Cells (%),[7],43%
same,Population Normal (%),[7],94%
same,Population Pyknosed Nuclei (%),[7],30%
same,Population Tubulin-Different-Phenotype (%),[7],97%
same,Total Cell Count,[7],156
same,Population Apoptotic (%),[8],50%
same,Population Fragmented Nuclei (%),[8],15%
same,Population Healthy Nuclei (%),[8],63%
same,Population Hoechst High Intensity Objects (%),[8],2%
same,Population Membrane Permeable-Phenotype (%),[8],26%
same,Population Mitochondria Different-Phenotype (%),[8],91%
same,Population Mitotic Cells (%),[8],50%
same,Population Normal (%),[8],97%
same,Population Pyknosed Nuclei (%),[8],20%
same,Population Tubulin-Different-Phenotype (%),[8],73%
same,Total Cell Count,[8],77
same,Population Apoptotic (%),[9],46%
same,Population Fragmented Nuclei (%),[9],19%
same,Population Healthy Nuclei (%),[9],54%
same,Population Hoechst High Intensity Objects (%),[9],9%
same,Population Membrane Permeable-Phenotype (%),[9],5%
same,Population Mitochondria Different-Phenotype (%),[9],18%
same,Population Mitotic Cells (%),[9],53%
same,Population Normal (%),[9],90%
same,Population Pyknosed Nuclei (%),[9],25%
same,Population Tubulin-Different-Phenotype (%),[9],17%
same,Total Cell Count,[9],179
same,Population Apoptotic (%),[10],9%
same,Population Fragmented Nuclei (%),[10],16%
same,Population Healthy Nuclei (%),[10],72%
same,Population Hoechst High Intensity Objects (%),[10],4%
same,Population Membrane Permeable-Phenotype (%),[10],7%
same,Population Mitochondria Different-Phenotype (%),[10],19%
same,Population Mitotic Cells (%),[10],90%
same,Population Normal (%),[10],95%
same,Population Pyknosed Nuclei (%),[10],11%
same,Population Tubulin-Different-Phenotype (%),[10],23%
same,Total Cell Count,[10],49
same,Population Apoptotic (%),[11],57%
same,Population Fragmented Nuclei (%),[11],27%
same,Population Healthy Nuclei (%),[11],34%
same,Population Hoechst High Intensity Objects (%),[11],5%
same,Population Membrane Permeable-Phenotype (%),[11],57%
same,Population Mitochondria Different-Phenotype (%),[11],95%
same,Population Mitotic Cells (%),[11],42%
same,Population Normal (%),[11],94%
same,Population Pyknosed Nuclei (%),[11],38%
same,Population Tubulin-Different-Phenotype (%),[11],98%
same,Total Cell Count,[11],188
same,Population Apoptotic (%),[12],44%
same,Population Fragmented Nuclei (%),[12],11%
same,Population Healthy Nuclei (%),[12],51%
same,Population Membrane Permeable-Phenotype (%),[12],35%
same,Population Mitochondria Different-Phenotype (%),[12],86%
same,Population Mitotic Cells (%),[12],55%
same,Population Pyknosed Nuclei (%),[12],37%
same,Population Tubulin-Different-Phenotype (%),[12],64%
same,Total Cell Count,[12],97
